The test system of data set [1] is Normal Cell Lines (Wi38, WS1, NHDF). The data set can be described thus: MTT colorimetric assay, mean over three normal cell lines. The class given is cell-based. The note with it: read-out: IC50 In Vitro Growth Inhibitory Values, Normal Cell Lines, Mean ± SEM.
The subject of data set [2] is Cancer Cell Lines (A549, OE21, Hs683, U373, SKMEL, B16F10). The data set can be described thus: MTT colorimetric assay, mean over six cancer cell lines. To be noted: read-out: IC50 In Vitro Growth Inhibitory Values, Cancer Cell Lines, Mean ± SEM. The class given is cell-based. On the technique in general: Formazan colour is commonly taken as a measure of viable cells.

Data set [3] has as its system cancer versus normal cell lines. The data set can be described thus: In vitro therapeutic ratio, cancer versus normal cell lines. In kind it is cell-based. A digest of the protocol: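 MTT colorimetric growth assay on human cancer and normal cell lines. Cells were plated for 24 h at 10,000 to 40,000 cells/mL, depending on cell type, then cultured 72 h with or without test compound. Formazan from mitochondrial MTT reduction was read at 570 nm (reference 630 nm), in sextuplicate. The ratio compares MTT growth-inhibitory IC50 between normal and cancer cells.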

In a further data set the test system is CYP3A4. The note with it: cited from earlier work.
Data set [4] relates to glioma cells, which display resistance to proapoptotic stimuli. To be noted: 1 μM; cited from earlier work.
Data set [5] has as its system MCF-7 breast cancer cells. Description: Flow cytometry, annexin V / propidium iodide staining. The class given is cell-based, human. The note with it: 1 μM for 72 hrs, positive control. In general terms: A flow cytometer gives signals particle by particle.
The test system of data set [6] is Hs683 anaplastic oligodendroglioma cells. The data set can be described thus: MTT colorimetric assay, in vitro growth inhibition. In kind it is cell-based, human.
The subject of data set [7] is U373 glioblastoma (GBM) cells. The data set can be described thus: MTT colorimetric assay, in vitro growth inhibition. The note with it: 72 h. The class given is cell-based, human.
Data set [8] has as its system A549 non-small-cell-lung cancer (NSCLC) cells. Description: MTT colorimetric assay, in vitro growth inhibition. The class given is cell-based, human.
A further data set deals with B16F10 melanoma cells. The data set can be described thus: MTT colorimetric assay, in vitro growth inhibition. The class given is cell-based, mouse.
Data set [9] relates to OE21 esophageal cancer cells. The data set can be described thus: MTT colorimetric assay, in vitro growth inhibition. In kind it is cell-based, human.
The next data set relates to SKMEL-28 melanoma cells. The data set can be described thus: MTT colorimetric assay, in vitro growth inhibition. The class given is cell-based, human.
Data set [10] deals with A549 NSCLC cells. The data set can be described thus: Quantitative videomicroscopy: cell growth. The note with it: 5 μM, 72 h. The class given is cell-based, human.
For data set [11], the system named is U373 GBM cells. The data set can be described thus: Quantitative videomicroscopy: cell growth. To be noted: 5 μM, 72 h. The class given is cell-based, human.
For data set [12], the system named is U373 GBM cells. Description: Actin cytoskeleton organization by computer-assisted fluorescence microscopy. The class given is cell-based, human. The note with it: 5 μM for 6 hrs.
In another data set the test system is healthy mice. The data set can be described thus: Chronic maximal tolerated dose in healthy mice. In kind it is in vivo, mouse. The note with it: i.v. 5, 10, 20, 40 and 80 mg/kg once a day during 5 consecutive days; 28 days.
Data set [13] relates to A549 NSCLC cells. The data set can be described thus: Soft-agar colony formation, anchorage-independent culture. In kind it is cell-based, human. To be noted: between 0.5 (p < 0.05) and 5 (p < 0.01) μM, 38 days.
For data set [14], the system named is U373 GBM cells. The data set can be described thus: Flow cytometry, annexin V / propidium iodide staining. In kind it is cell-based, human. To be noted: 72 hrs.
Where [15] appears, read: read-out: In Vitro IC50 Growth Inhibitory Values, Hs683, MTT, 72 h, concentrations of up to 10 μM.
The mark [16] stands for this setting: read-out: In Vitro IC50 Growth Inhibitory Values, U373, MTT, concentrations of up to 10 μM.
The mark [17] stands for this setting: read-out: In Vitro IC50 Growth Inhibitory Values, SKMEL, MTT, 72 h, concentrations of up to 10 μM.
[18] abbreviates: read-out: In Vitro IC50 Growth Inhibitory Values, A549, MTT, 72 h, concentrations of up to 10 μM.
The mark [19] stands for this setting: read-out: In Vitro IC50 Growth Inhibitory Values, B16F10, MTT, 72 h, concentrations of up to 10 μM.
Where [20] appears, read: read-out: In Vitro IC50 Growth Inhibitory Values, OE21, MTT, 72 h, concentrations of up to 10 μM.

Read-outs that look alike come from different tables or passages of the source. A value given as a limit tells only on which side of the number the result lay.

The term IC50 denotes the concentration at which inhibition is half-maximal. Consider `C1=C2CCN3Cc4cc5c(cc4[C@H]([C@@H]4O[C@H]14)[C@@H]23)OCO5` [compound 14, (1α,2α)-3,12-didehydro-1,2-epoxy-9,10-[methylenebis(oxy)]-galanthan], for which the IC50 in data set [1] (mean of three normal cell lines) amounted to 24.9 ± 8.2 µM; in data set [2] (mean of six cancer cell lines), 5.3 ± 1.2 µM. Also, in [3] (MTT IC50), the Therapeutic ratio turned out to be 5.

As to `O=C1N[C@@H]2C(=C[C@H](O)[C@@H](O)[C@H]2O)c2cc3c(c(O)c21)OCO3` [narciclasine], in the data set with CYP3A4, the CYP3A4 inhibitory activity entry is “does”. The apoptosis induction entry in [4] is on record as “unable to induce apoptosis”. The “pro-apoptotic effects (AV/PI staining)” value in data set [5] is “induced significant pro-apoptotic effects”.

With `COc1cc2c(cc1O)[C@@H]1[C@H](O)[C@@H](O)C=C3CCN(C2)[C@H]31` [compound 18, (1S,2S,11bS,11cS)-1,2,10-triol-2,4,5,7,11b,11c-hexahydro-9-methoxy-1H-pyrrolo[3,2,1-de]phenanthridine], the IC50 was 63.3 ± 7.3 µM in data set [1] and 9 ± 1.3 µM in data set [2]. Moreover, the Therapeutic ratio in [3] (MTT IC50) was 7.

As to `CC(=O)O[C@H]1C=C2CCN3Cc4cc5c(cc4[C@H]([C@@H]1O)[C@@H]23)OCO5` [compound 5, (1S,2S,12bS,12cS)-1,2-Diol-2,4,5,7,12b,12c-hexahydro-1H-[1,3]dioxolo[4,5-j]pyrrolo[3,2,1-de]phenanthridine-2-acetate], the half-inhibitory concentration (IC50) in data set [6] (Homo sapiens, Hs 683, 72 h, read-out: IC50 In Vitro Growth Inhibitory Values) is 43 ± 2 µM; in data set [1] it was more than 96.2 µM; in data set [7] (Homo sapiens, U373 MG, read-out: IC50 In Vitro Growth Inhibitory Values), 63.1 ± 4.1 µM; in data set [2], 59.3 ± 8.2 µM; in data set [8] (Homo sapiens, A549, 72 h, read-out: IC50 In Vitro Growth Inhibitory Values) it was 47.6 ± 2.3 µM; in the data set with B16F10 melanoma cells (Mus musculus, B16-F10, 72 h, read-out: IC50 In Vitro Growth Inhibitory Values) it was 37.1 ± 2.8 µM. Moreover, the IC50 in data set [9] (Homo sapiens, OE21, 72 h, read-out: IC50 In Vitro Growth Inhibitory Values) was determined as 77.4 ± 3.1 µM. Also, the Therapeutic ratio in [3] (MTT IC50) was more than 2.

With `CC(=O)O[C@H]1[C@H]2c3cc4c(cc3CN3CC[C@@H](C[C@@H]1OC(C)=O)[C@H]23)OCO4` [compound 11, (1α,2β,12β)-1,2-Diol-9,10-[methylenebis(oxy)]-galanthan-diacetate], the IC50 (in data set [6] (setting [15]); in [7] (setting [16]); in the data set on SKMEL-28 melanoma cells (setting [17]); in data set [8] (setting [18]); in the data set with B16F10 melanoma cells (setting [19]); in data set [9] (setting [20])) was more than 10 µM throughout.

Turning to `c1cc2c3c(c1)-c1cc4c(cc1CN3CC2)OCO4` [compound 20, 4,5-dihydro-7H-[1,3]Dioxolo[4,5-j]pyrrolo[3,2,1-de]phenanthridine], the half-maximal inhibitory concentration (IC50) with SKMEL-28 melanoma cells (Homo sapiens, SK-MEL-28, 72 h, read-out: IC50 In Vitro Growth Inhibitory Values) amounted to 20.9 ± 1.2 µM; in [2], 11.6 ± 3.4 µM. The Therapeutic ratio in data set [3] (MTT IC50) came to 2.

In the case of `COC1=C[C@@H]2CCN3Cc4cc5c(cc4[C@@H]([C@H]23)[C@@H]1O)OCO5` [compound 22, (1S,3aS,12bS,12cS)-1-ol-2-methoxy-3a,4,5,7,12b,12c-hexahydro-1H-[1,3]Dioxolo[4,5-j]pyrrolo[3,2,1-de]phenanthridine], the IC50 in data set [1] was more than 99.2 µM. The Therapeutic ratio in data set [3] (MTT IC50) is more than 13.

On to `CC(=O)O[C@H]1[C@H]2c3cc4c(cc3CN3CCC(=C[C@@H]1OC(C)=O)[C@H]23)OCO4` [compound 3, (1S,2S,12bS,12cS)-1,2-Diol-2,4,5,7,12b,12c-hexahydro-1H-[1,3]dioxolo[4,5-j]pyrrolo[3,2,1-de]phenanthridine-1,2-diacetate], for which the IC50 in the data set on SKMEL-28 melanoma cells (setting [17]) is more than 10 µM.

For the compound `CC(=O)O[C@H]1[C@H]2c3cc4c(cc3CN3CC[C@H](C[C@@H]1OC(C)=O)[C@H]23)OCO4` [compound 9, (1S,2S,3aR,12bS,12cR)-1,2-Diol-2,3,3a,4,5,7,12b,12c-octahydro-1H-[1,3]dioxolo[4,5-j]pyrrolo[3,2,1-de]phenanthridine diacetate], the IC50 (in data set [6] (setting [15]); in data set [7] (setting [16]); in the data set with SKMEL-28 melanoma cells (setting [17]); in data set [8] (setting [18]); in the data set with B16F10 melanoma cells (setting [19]); in data set [9] (setting [20])) was more than 10 µM throughout.

With `O[C@H]1[C@H]2c3cc4c(cc3CN3CCC(=C[C@@H]1O)[C@H]23)OCO4` [compound 1, (1S,2S,12bS,12cS)-1,2-Diol,2,4,5,7,12b,12c-hexahydro-1H-[1,3]dioxolo[4,5-j]pyrrolo[3,2,1-de]phenanthridine], the CYP3A4 inhibitory activity entry with CYP3A4 was “no CYP3A4 inhibitory activity”. Moreover, the “in vitro growth inhibitory activity based on global growth rate (GGR)” value in the data set with A549 NSCLC cells [10] and in the data set on U373 GBM cells [11] was “marked in vitro growth inhibitory activity” in each case. In addition, the IC50 in data set [1] was more than 100 µM. Moreover, the “levels of polymerized actin” value in the data set on U373 GBM cells [12] is reported as “markedly increased the levels of polymerized actin”. For the same compound, in the data set on healthy mice, the “toxicity (body weight, death)” value is recorded as “no gross toxicity”. Moreover, the Therapeutic ratio in [3] (MTT IC50) was more than 15; in [3] (MTT IC50, listed as Lycorine), “at least 15”; in [3] (MTT IC50, listed as lycorine) it was 15. Besides, the “colony formation on soft agar” value in the data set on A549 NSCLC cells [13] was “significantly impairs colony formation”. For the same compound, the “pro-apoptotic effects (AV+ cells)” value with U373 GBM cells [14] (5 μM or 50 μM) was “did not induce pro-apoptotic effects”. Besides, the “non-apoptotic cell death (AV-/PI+ cells)” value in the data set with U373 GBM cells [14] (50 μM) was “induced non-apoptotic cell death”.

As for `O[C@H]1[C@H]2c3cc4c(cc3CN3CCC(=C[C@@H]1Cl)[C@H]23)OCO4` [compound 6, (1S,2S,12bS,12cS)-1-ol-2-Chloro-2,4,5,7,12b,12c-hexahydro-1H-[1,3]Dioxolo[4,5-j]pyrrolo[3,2,1-de]phenanthridine], the IC50 in [1] was more than 72.7 µM. Further, the Therapeutic ratio in data set [3] (MTT IC50) is more than 11.

Source of the values: publication PMC3205972 (Journal of medicinal chemistry, 2009).
